Measurements: ChEMBL document CHEMBL1240422, “Design, synthesis and biological evaluation of 3,5-diaryl-isoxazoline/isoxazole-pyrrolobenzodiazepine conjugates as potential anticancer agents” (2010)
Counter-ions that a name gives are not always drawn. Activity calls are given as the source filed them. The rule behind the calls is not given here.

Experiments:
A-375 [1] = assay: Cell cycle arrest in human A375 cells assessed as accumulation at G0/G1 phase at 4 uM after 24 hrs using propidium iodide staining by FACS; type: functional
Outline: (§1)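 Treated A375 cells (24 h) were harvested with trypsin-EDTA and fixed in ice-cold 70% ethanol (4 °C, 30 min). After a PBS wash, they were incubated with 1 mg/mL RNase A (37 °C, 30 min) and stained with propidium iodide solution containing trisodium citrate and Triton X-100. DNA content was measured by flow cytometry on 20,000 events. Controls were DMSO-treated.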

A-375 [2] = assay: Cell cycle arrest in human A375 cells assessed as accumulation at G2/M phase at 4 uM after 24 hrs using propidium iodide staining by FACS; type: functional; outline: as §1
A2780 = assay: Anticancer activity against human A2780 cells after 48 hrs by SRB assay; type: functional; conditions: A2780, 48 h
Outline: (§2)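 Grown in RPMI 1640 with 10% FBS and 2 mM L-glutamine at 37 °C, 5% CO2. Seeded at densities set by doubling time, then preincubated 24 h. Continuous 48 h drug exposure at four concentrations (0.1, 1, 10, 100), triplicate wells. Fixed with cold TCA (final 10%) at 4 °C, 60 min. Stained with 0.4% SRB in 1% acetic acid, eluted with 10 mM Tris base, read at 540/690 nm. Percent growth versus control wells.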

A-375 [3] = assay: Cell cycle arrest in human A375 cells assessed as accumulation at S phase at 4 uM after 24 hrs using propidium iodide staining by FACS; type: functional; outline: as §1
KB = assay: Anticancer activity against human KB cells after 48 hrs by SRB assay; type: functional; outline: as §2
SiHa = assay: Anticancer activity against human SiHa cells after 48 hrs by SRB assay; type: functional
Outline: (§3)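 Cells grown in RPMI 1640 with 10% FBS and 2 mM L-glutamine, plated at densities set by doubling time, and preincubated 24 h at 37 °C, 5% CO2. Compounds were tested at four concentrations (0.1, 1, 10, 100) in triplicate wells with 48 h continuous exposure. Cells were fixed with cold TCA (10% final, 60 min, 4 °C) and stained with 0.4% SRB in 1% acetic acid (20 min, RT). Dye was eluted with 10 mM Trizma base and read at 540 nm (690 nm reference). Percent growth is relative to control wells, plate by plate.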

ZR-75-1 = assay: Anticancer activity against human ZR-75-1 cells after 48 hrs by SRB assay; type: functional; conditions: ZR-75-1, 48 h; outline: as §3
A-375 [4] = assay: Induction of apoptosis in human A375 cells assessed as increase in PPAR protein level at 4 uM after 24 hrs by Western blotting; type: functional, cell-based
Outline: (§4)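 A375 cells were treated for 24 h and lysed in ice-cold RIPA buffer (1% NP-40, 0.5% deoxycholate, 0.1% SDS, protease inhibitors). Protein was quantified by Bradford assay, and 30 µg/lane was run on 12% SDS-PAGE and transferred to PVDF. Membranes were blocked 2 h at RT in TBST with 5% blocker, incubated with primary antibody overnight at 4 °C, then with HRP secondary (1:2000, 1 h, RT). Detection was by chemiluminescence, with β-actin as loading control.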

A-375 [5] = assay: Induction of apoptosis in human A375 cells assessed as caspase3 activation at 4 uM after 24 hrs by fluorimetry; type: functional, cell-based
Outline: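 Caspase-3 activity was measured by a fluorometric assay on lysates of treated and untreated A375 cells.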

A-375 [6] = assay: Induction of apoptosis in human A375 cells assessed as reduction in CDK2 protein level at 4 uM after 24 hrs by Western blotting; type: functional, cell-based; outline: as §4

Row | GI50 (A2780) | GI50 (KB) | SMILES | Activity (A-375 [1]) | Activity (A-375 [2]) | Activity (A-375 [3]) | GI50 (SiHa) | GI50 (ZR-75-1) | Activity (A-375 [4]) | Activity (A-375 [5]) | Activity (A-375 [6])
1 | 150 nM | 160 nM | COc1ccc(C2CC(c3cc(OC)c(OC)c(OC)c3)=NO2)cc1OCCCOc1cc2c(cc1OC)C(=O)N1CCC[C@H]1C=N2 (some centres undefined) |  |  |  | 180 nM | 130 nM |  |  | 
2 | < 100 nM | < 100 nM | COc1cc(C2=NOC(c3cc(OC)c(OC)c(OC)c3)C2)ccc1OCCCCCOc1cc2c(cc1OC)C(=O)N1CCC[C@H]1C=N2 (some centres undefined) | 92.45% | 1.15% | 6.4% | < 100 nM | < 100 nM | Active | Active | Active
3 | 120 nM | 130 nM | COc1ccc(-c2cc(-c3cc(OC)c(OC)c(OC)c3)on2)cc1OCCCCCOc1cc2c(cc1OC)C(=O)N1CCC[C@H]1C=N2 |  |  |  | 130 nM | < 100 nM |  |  | 
4 | 150 nM | 180 nM | COc1cc2c(cc1OCCCCOc1c(OC)cc(C3CC(c4cc(OC)c(OC)c(OC)c4)=NO3)cc1OC)N=C[C@@H]1CCCN1C2=O (some centres undefined) |  |  |  | 170 nM | 150 nM |  |  | 
5 | 150 nM | 170 nM | COc1ccc(-c2cc(-c3cc(OC)c(OC)c(OC)c3)on2)cc1OCCCOc1cc2c(cc1OC)C(=O)N1CCC[C@H]1C=N2 |  |  |  | 150 nM | 130 nM |  |  | 
6 | 150 nM | 180 nM | COc1cc2c(cc1OCCCCCOc1c(OC)cc(C3CC(c4cc(OC)c(OC)c(OC)c4)=NO3)cc1OC)N=C[C@@H]1CCCN1C2=O (some centres undefined) |  |  |  | 180 nM | 180 nM |  |  | 
7 | 140 nM | 160 nM | COc1cc2c(cc1OCCCCCOc1c(OC)cc(-c3cc(-c4cc(OC)c(OC)c(OC)c4)on3)cc1OC)N=C[C@@H]1CCCN1C2=O |  |  |  | 160 nM | 100 nM |  |  | 
8 | 130 nM | 150 nM | COc1cc2c(cc1OCCCOc1c(OC)cc(-c3cc(-c4cc(OC)c(OC)c(OC)c4)on3)cc1OC)N=C[C@@H]1CCCN1C2=O |  |  |  | 150 nM | 180 nM |  |  | 
9 | 140 nM | 150 nM | COc1ccc(-c2cc(-c3cc(OC)c(OC)c(OC)c3)on2)cc1OCCCCOc1cc2c(cc1OC)C(=O)N1CCC[C@H]1C=N2 |  |  |  | 150 nM | 100 nM |  |  | 
10 |  |  | COc1cc(C2=NOC(c3cc(OC)c(OC)c(OC)c3)C2)ccc1O (centres undefined) | 82.59% | 1.82% | 15.59% |  |  |  |  | 
11 | < 100 nM | 160 nM | COc1cccc2c1C(=O)c1c(O)c3c(c(O)c1C2=O)C[C@@](O)(C(=O)CO)C[C@@H]3O[C@H]1C[C@H](N)[C@H](O)[C@H](C)O1 [DOXORUBICIN HYDROCHLORIDE] |  |  |  | 1900 nM | < 100 nM |  |  | 
12 | 140 nM | 160 nM | COc1ccc(C2CC(c3cc(OC)c(OC)c(OC)c3)=NO2)cc1OCCCCCOc1cc2c(cc1OC)C(=O)N1CCC[C@H]1C=N2 (some centres undefined) |  |  |  | 160 nM | 120 nM |  |  | 

Row | SMILES | GI50 (A2780) | GI50 (KB) | Activity (A-375 [1]) | Activity (A-375 [2]) | Activity (A-375 [3]) | GI50 (SiHa) | GI50 (ZR-75-1) | Activity (A-375 [4]) | Activity (A-375 [5]) | Activity (A-375 [6])
13 | COc1cc2c(cc1O)N=C[C@@H]1CCCN1C2=O | 140 nM | 170 nM | 88.05% | 1.33% | 10.62% | 170 nM |  |  |  | 
